Columns and labels:
[1] = test system: cancer cell growth; conditions: inhibition of cancer cell growth; cited from earlier work
[2] = test system: metastatic or advanced solid malignancy; experiment: Tumor response; type: in vivo, human
[3] = test system: PPAR response element; conditions: cited from earlier work
[4] = Pharmacokinetics: plasma R-150033 by LC-MS/MS after oral efatutazone; type: in vivo, human
Summary of the method: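 Adults with advanced solid malignancies took oral doses twice daily in 21-day cycles, in cohorts of 3 to 6 at 0.10–1.15 mg. Plasma was sampled at baseline and 0.5, 1, 2, 3, 4, 6 and 8–10 h after the first dose on day 1 of cycles 1 and 2. Active metabolite R-150033 was measured by validated LC-MS/MS. AUC, Cmax and Tmax were derived; accumulation was AUC0-tau/AUC0–12, and steady state was judged from trough levels.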

[5] = test system: human pancreatic and anaplastic thyroid tumor-cell cultures; conditions: cited from earlier work
[6] = Patient 0020, Myxoid liposarcoma, 0.75 mg
[7] = PPAR response element activation

For Cc1cc(Oc2ccc3nc(COc4ccc(CC5SC(=O)NC5=O)cc4)n(C)c3c2)cc(C)c1N (stereo not drawn) [Efatutazone], the “Potency relative to rosiglitazone” value [1] is listed as “at least 50 ×”, the “Potency relative to troglitazone” value [1] is listed as at least 500 × and the “No. of patients with stable disease or partial response” value (from here on “No. of patients”) ([2]; 0.10 mg cohort (n = 6)) is listed as 3. The “Treatment duration in patients with SD/PR, Maximum” value ([2]; 0.10 mg cohort (n = 6)) was 294 days, the “Treatment duration in patients with SD/PR, Median” value ([2]; 0.10 mg cohort (n = 6)) was 67.0 days and the “Treatment duration in patients with SD/PR, Minimum” value ([2]; 0.10 mg cohort (n = 6)) was 66 days. For the same compound, the “No. of patients” value ([2]; 0.15 mg cohort (n = 3)) was 2, the “Treatment duration in patients with SD/PR, Maximum” value ([2]; 0.15 mg cohort (n = 3)) was 178 days and the “Treatment duration in patients with SD/PR, Median” value ([2]; 0.15 mg cohort (n = 3)) was 176.0 days. For the same compound, the “Treatment duration in patients with SD/PR, Minimum” value ([2]; 0.15 mg cohort (n = 3)) was 173 days, the “No. of patients” value ([2]; 0.25 mg cohort (n = 4)) was 0 and the “No. of patients” value ([2]; 0.35 mg cohort (n = 3)) was 1. The “Treatment duration in patients with SD/PR, Maximum” value ([2]; 0.35 mg cohort (n = 3)) was 84 days, the “Treatment duration in patients with SD/PR, Median” value ([2]; 0.35 mg cohort (n = 3)) was 84.0 days and the “Treatment duration in patients with SD/PR, Minimum” value ([2]; 0.35 mg cohort (n = 3)) was 84 days. For the same compound, the “No. of patients” value ([2]; 0.50 mg cohort (n = 6)) was 3, the “Treatment duration in patients with SD/PR, Maximum” value ([2]; 0.50 mg cohort (n = 6)) was 336 days and the “Treatment duration in patients with SD/PR, Median” value ([2]; 0.50 mg cohort (n = 6)) was 126.0 days. For the same compound, the “Treatment duration in patients with SD/PR, Minimum” value ([2]; 0.50 mg cohort (n = 6)) was 74 days, the “No. of patients” value ([2]; 0.75 mg cohort (n = 3)) was 1 and the “Treatment duration in patients with SD/PR, Maximum” value ([2]; 0.75 mg cohort (n = 3)) was 690 days. For the same compound, the “Treatment duration in patients with SD/PR, Median” value ([2]; 0.75 mg cohort (n = 3)) was 690.0 days, the “Treatment duration in patients with SD/PR, Minimum” value ([2]; 0.75 mg cohort (n = 3)) was 690 days and the “No. of patients” value ([2]; 1.15 mg cohort (n = 3)) was 1. The “Treatment duration in patients with SD/PR, Maximum” value ([2]; 1.15 mg cohort (n = 3)) was 84 days, the “Treatment duration in patients with SD/PR, Median” value ([2]; 1.15 mg cohort (n = 3)) was 84.0 days and the “Treatment duration in patients with SD/PR, Minimum” value ([2]; 1.15 mg cohort (n = 3)) was 84 days. For the same compound, the “Patients with stable disease lasting ≥60 days” value ([2]; 10 of 27 evaluable patients) was 37%, the “Number of sustained partial responses” value ([2]; 27 evaluable patients) was 1 and the “No. of patients” value ([2]; Overall (N = 27)) was 11. The “Treatment duration in patients with SD/PR, Maximum” value ([2]; Overall (N = 27)) was 690 days, the “Treatment duration in patients with SD/PR, Median” value ([2]; Overall (N = 27)) was 126.0 days and the “Treatment duration in patients with SD/PR, Minimum” value ([2]; Overall (N = 27)) was 66 days. For the same compound, the “Treatment Duration” value ([2]; Patient 0001, Thymoma, 0.10 mg, stable disease) was 67 days, the “Treatment Duration” value ([2]; Patient 0002, Carcinoma of unknown origin, 0.10 mg, stable disease) was 66 days and the “Treatment Duration” value ([2]; Patient 0005, Cancer of the peritoneum, 0.10 mg, stable disease) was 294 days. For the same compound, the “Treatment Duration” value ([2]; Patient 0007, Colorectal carcinoma, 0.15 mg, stable disease) was 173 days, the “Treatment Duration” value ([2]; Patient 0015, Carcinoma of unknown origin, 0.35 mg, stable disease) was 84 days and the “Treatment Duration” value ([2]; Patient 0017, Colorectal carcinoma, 0.50 mg, stable disease) was 126 days. For the same compound, the “Treatment Duration” value ([2]; Patient 0018, Colorectal carcinoma, 0.50 mg, stable disease) was 74 days, the “Time on therapy of patient with sustained partial response” value ([2]; Patient 20, metastatic myxoid liposarcoma) was 690 days and the “Nadir reduction in tumor size” value ([2]; Patient 20, metastatic myxoid liposarcoma, June 2009) was “approximately 49%”. For the same compound, the “Best response (RECIST)” value [2, 6] was “partial response”, the “Treatment Duration” value [2, 6] was 690 days and the “Fluorodeoxyglucose uptake (PET/CT)” value ([2]; Patient 20, November 2008) was “no fluorodeoxyglucose uptake in the remaining tumors”. The “Treatment Duration” value ([2]; Patient 0022, Cancer of the appendix, 1.15 mg, stable disease) was 84 days, the “Treatment Duration” value ([2]; Patient 0024, Carcinoma of unknown origin, 0.50 mg, stable disease) was 336 days and the “Treatment Duration” value ([2]; Patient 2001, Leiomyosarcoma, 0.15 mg, stable disease) was 178 days. The Median overall survival ([2]; in vivo) was 283 days, the “Median time to disease progression” value ([2]; in vivo) was 51 days and the “Median treatment duration for patients with SD or PR” value ([2]; in vivo) was 126 days. For the same compound, the “Potency relative to rosiglitazone” value [3, 7] was “at least 50 ×”, the “Potency relative to troglitazone” value [3, 7] was at least 500 × and the “PPAR subtype selectivity of transcription activation” value ([3]; background statement, no reference given) was “selectively activates PPARγ-mediated transcription with little effect on other PPAR subtypes”. For the same compound, the “Dose proportionality of exposure (AUC and Cmax)” value ([4]; 0.10 to 1.15 mg twice daily, single and multiple doses) was “approximately dose proportional”, the “Time to steady-state levels” value ([4]; based on trough plasma concentrations, twice daily) was “by week 1 of cycle 2” and the “Proliferation of tumor-cell cultures” value [5] was “inhibits proliferation”.
